2 molecules from ChEMBL document CHEMBL1139871, “Selective urokinase-type plasminogen activator inhibitors. 4. 1-(7-sulfonamidoisoquinolinyl)guanidines” (J Med Chem, 2007) can be followed below.

≈ marks a conversion by molar mass, not a printed value. A value given as a limit tells only on which side of the number the result lay.

The nature of data set [1]: Drug level in dermis of pig excisional wound model. The data set is classed as ADME, tissue-based, Sus scrofa. The conditions noted are these: in vivo, read-out: Activity. The procedure, abridged: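 Pig full-thickness wounds dosed topically once daily for 10 days with 1 mL of 10 mg/mL compound suspended in hydrogel (glycerol/water/F127/CMC). Animals killed on day 11. Wounds excised and dermal compound concentration determined.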

Data set [2] is described as follows: Lipophilicity, log D at pH7.4. The data set is classed as physicochemical. As to conditions: buffer, pH 7.4.
A further data set concerns the target Plasminogen (Homo sapiens, UniProt P00747). In words: Inhibition of human plasmin. The procedure, abridged: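 Human plasmin 0.7 µg/mL with 0.2 mM Chromozym-PL and varied inhibitor in Tris pH 8.1/NaCl buffer. Preincubated 15 min at 37 °C, then 30 min at 37 °C with substrate. A405 background-subtracted, % inhibition plotted for IC50.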
Data set [3] can be described thus: Solubility in phosphate buffered saline at pH 6.5. It is filed as physicochemical. The procedure, abridged: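 Solubility measured in phosphate-buffered saline, pH 6.5.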
For data set [4], the target named is Tissue-type plasminogen activator (Homo sapiens, UniProt P00750). In words: Inhibition of human tPA. The procedure, abridged: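 Human one-chain tPA 0.4 µg/mL (final) with 0.1 mg/mL tPA stimulator, preincubated 15 min at 37 °C with inhibitor in 75 mM Tris pH 8.1, 50 mM NaCl. Then 0.4 mM S-2288 (H-D-Ile-Pro-Arg-pNA) added, 60 min at 37 °C. A405 read after preincubation and after substrate incubation, background subtracted. IC50 from % inhibition vs concentration. Ki = IC50/(1+[S]/Km), Km 250 µM.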
Sequence of Tissue-type plasminogen activator (P00750 whole entry): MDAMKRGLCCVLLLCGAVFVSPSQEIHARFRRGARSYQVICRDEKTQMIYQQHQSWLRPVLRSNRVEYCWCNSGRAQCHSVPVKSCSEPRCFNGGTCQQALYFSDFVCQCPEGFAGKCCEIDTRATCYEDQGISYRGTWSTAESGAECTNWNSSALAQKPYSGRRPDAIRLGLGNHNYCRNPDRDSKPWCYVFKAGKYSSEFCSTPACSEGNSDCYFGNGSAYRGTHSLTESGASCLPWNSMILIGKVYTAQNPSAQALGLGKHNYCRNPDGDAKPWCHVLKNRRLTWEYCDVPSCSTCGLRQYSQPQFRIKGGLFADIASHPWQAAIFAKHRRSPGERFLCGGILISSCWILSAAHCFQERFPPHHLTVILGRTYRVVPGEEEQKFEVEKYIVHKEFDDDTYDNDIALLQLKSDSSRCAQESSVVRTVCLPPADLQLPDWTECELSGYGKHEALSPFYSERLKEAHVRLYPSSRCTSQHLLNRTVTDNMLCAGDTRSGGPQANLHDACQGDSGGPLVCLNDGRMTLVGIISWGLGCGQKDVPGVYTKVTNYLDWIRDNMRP

Data set [5] has as its target Coagulation factor X (Homo sapiens) (UniProt P00742). In words: Inhibition of factor 10a at 10 uM. The procedure, abridged: (§1)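 Human coagulation enzyme tested in a chromogenic enzyme assay. Percent inhibition was read at a single inhibitor concentration.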
Data set [6] deals with T1, Coagulation factor IX (Homo sapiens, UniProt P00740). The data set can be described thus: Inhibition of factor 9a at 12.5 uM. The procedure, abridged: as §1
T1 sequence (P00740 47-191 limits assumed): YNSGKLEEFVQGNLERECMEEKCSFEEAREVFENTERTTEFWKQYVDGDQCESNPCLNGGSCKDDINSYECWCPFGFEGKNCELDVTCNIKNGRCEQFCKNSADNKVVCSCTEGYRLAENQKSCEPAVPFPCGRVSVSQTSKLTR
T1 sequence (P00740 227-461 limits assumed): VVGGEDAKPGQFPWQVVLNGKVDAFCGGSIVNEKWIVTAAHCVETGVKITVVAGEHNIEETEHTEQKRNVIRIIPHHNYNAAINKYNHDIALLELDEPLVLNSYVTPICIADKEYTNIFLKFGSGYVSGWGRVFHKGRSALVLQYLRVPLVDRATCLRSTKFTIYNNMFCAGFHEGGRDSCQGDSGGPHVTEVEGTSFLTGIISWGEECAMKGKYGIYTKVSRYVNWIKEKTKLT
The nature of data set [7]: Dissociation constant, pKa of the compound. The data set is classed as physicochemical.
Data set [8] deals with T2, Coagulation factor VII (Homo sapiens) (UniProt P08709).
T2 sequence (whole entry): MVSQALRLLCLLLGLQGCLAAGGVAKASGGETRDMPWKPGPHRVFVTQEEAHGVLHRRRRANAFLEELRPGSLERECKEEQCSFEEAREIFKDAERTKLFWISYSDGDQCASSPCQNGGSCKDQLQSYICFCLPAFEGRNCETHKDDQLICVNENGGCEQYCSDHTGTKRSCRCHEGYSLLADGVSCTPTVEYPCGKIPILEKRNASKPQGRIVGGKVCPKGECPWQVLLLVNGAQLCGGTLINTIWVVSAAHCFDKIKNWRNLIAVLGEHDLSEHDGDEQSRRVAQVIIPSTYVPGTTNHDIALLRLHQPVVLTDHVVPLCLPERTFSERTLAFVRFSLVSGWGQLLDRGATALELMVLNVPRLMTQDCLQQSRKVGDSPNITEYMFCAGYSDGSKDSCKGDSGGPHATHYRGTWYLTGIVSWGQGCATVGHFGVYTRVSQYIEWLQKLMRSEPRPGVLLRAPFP
The data set can be described thus: Inhibition of factor 7a at 10 uM. The procedure, abridged: (§2)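 Chromogenic enzyme assays against coagulation proteases: bovine thrombin, human factors VIIa and IXa.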

The target in data set [9] is T1, Coagulation factor IX. The data set can be described thus: Inhibition of factor 9a. The procedure, abridged: as §2
Another data set addresses Prothrombin (Bos taurus) (UniProt P00735). The data set can be described thus: Inhibition of bovine thrombin at 10 uM. The procedure, abridged:
as §2

Data set [10] concerns the target T3, Urokinase-type plasminogen activator (Homo sapiens, UniProt P00749). The data set can be described thus: Inhibition of uPA in pig granulation tissue homogenate.
Data set [11] concerns the target T3, Urokinase-type plasminogen activator. In words: Inhibition of human uPA in human wound fluid.
Data set [12] is filed under the species Homo sapiens. In words: Solubility in human plasma.
The species entered for data set [13] is Homo sapiens. The data set can be described thus: Protein binding in human plasma. As to conditions: read-out: PPB (converted).

Sequence of Coagulation factor X (Homo sapiens) (P00742 41-179 limits assumed): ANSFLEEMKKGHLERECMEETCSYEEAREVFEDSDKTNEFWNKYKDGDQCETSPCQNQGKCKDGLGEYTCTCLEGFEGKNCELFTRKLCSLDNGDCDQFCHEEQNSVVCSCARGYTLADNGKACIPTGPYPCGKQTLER
Sequence of Coagulation factor X (Homo sapiens) (P00742 235-488 limits assumed): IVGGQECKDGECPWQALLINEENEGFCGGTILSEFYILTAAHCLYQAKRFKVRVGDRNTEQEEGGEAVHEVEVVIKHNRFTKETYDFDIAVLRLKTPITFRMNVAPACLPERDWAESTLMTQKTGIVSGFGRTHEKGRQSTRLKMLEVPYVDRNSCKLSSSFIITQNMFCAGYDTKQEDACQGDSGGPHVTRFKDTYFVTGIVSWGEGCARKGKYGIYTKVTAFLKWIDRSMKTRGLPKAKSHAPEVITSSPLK
Sequence of Plasminogen (P00747 97-580 limits assumed): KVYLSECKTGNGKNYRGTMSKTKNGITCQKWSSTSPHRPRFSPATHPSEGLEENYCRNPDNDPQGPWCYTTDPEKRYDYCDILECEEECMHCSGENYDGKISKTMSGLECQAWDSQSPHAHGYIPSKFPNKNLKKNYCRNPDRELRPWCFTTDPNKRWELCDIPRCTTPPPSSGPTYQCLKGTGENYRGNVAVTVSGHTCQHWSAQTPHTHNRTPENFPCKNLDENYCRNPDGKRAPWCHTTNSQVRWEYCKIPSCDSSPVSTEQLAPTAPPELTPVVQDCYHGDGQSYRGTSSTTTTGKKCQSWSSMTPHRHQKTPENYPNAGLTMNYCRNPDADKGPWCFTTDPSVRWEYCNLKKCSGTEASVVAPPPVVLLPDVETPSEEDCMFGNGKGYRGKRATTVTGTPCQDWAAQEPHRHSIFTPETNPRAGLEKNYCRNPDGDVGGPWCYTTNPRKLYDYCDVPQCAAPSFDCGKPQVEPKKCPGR
Sequence of Plasminogen (P00747 581-810 limits assumed): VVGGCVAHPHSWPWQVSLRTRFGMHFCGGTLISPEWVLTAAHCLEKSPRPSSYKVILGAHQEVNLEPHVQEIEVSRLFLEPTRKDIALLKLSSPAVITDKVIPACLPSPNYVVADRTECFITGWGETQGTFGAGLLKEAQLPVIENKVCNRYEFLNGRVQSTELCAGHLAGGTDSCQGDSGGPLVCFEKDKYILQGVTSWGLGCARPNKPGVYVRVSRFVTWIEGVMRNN

For orientation: logD means the decadic logarithm of the distribution of all forms, ionised or not, between an organic phase and buffer at a given pH. High values mean a more lipophilic compound, low ones a more hydrophilic compound. Broadly, the Ki is a dissociation constant, usually derived from enzyme kinetics or from competition with a known ligand. The term solubility denotes how much of the substance goes into solution per volume. Higher therefore signals much dissolved substance. As usually defined, the inhibition is how much of the control response was suppressed. As a reminder, the pKa is the negative logarithm of the acid dissociation constant. Low readings indicate a group that gives up its proton readily, high ones a group that holds its proton tightly. For the molecule `CC(C)(NS(=O)(=O)c1ccc2c(Cl)cnc(N=C(N)N)c2c1)C(=O)O`, the concentration in data set [1] came to 41.8 µM. For the same molecule, the logD in data set [2] is 0. The Ki is 27 µM on Plasminogen and 40 µM in data set [4]. In addition, the solubility in [3] came out at 2.3 µg/mL (≈ 5.96 µM). The figures for the inhibition (in [5]; against Coagulation factor IX [6]) were 0% and 13%, respectively. Further, in data set [7], the pKa stood at 3.4.
Broadly, the IC50 is the point on the concentration scale where inhibition reaches its midpoint. Read a high IC50 as weaker potency. In the case of `NC(N)=Nc1nccc2c(Cl)cc(-c3cccc(C(=O)O)c3)cc12`, the results for the inhibition (in data set [8]; on Prothrombin (Bos taurus); in [5]) were 3%, 2% and 0%, respectively. In addition, the Ki at Coagulation factor IX [9] amounted to 1.24 µM. Further, the values for the IC50 in data set [10] and in data set [11] were 8.35 µM and 6.91 µM, respectively. This molecule also yielded a logD in data set [2] of 2.3. Besides, the solubility is below 1 µg/mL in [3] and 60 µM (≈ 20.4 µg/mL) in the data set listed under Homo sapiens [12]. For the same molecule, the fraction unbound in the data set listed under Homo sapiens [13] is 0.002. In data set [7], the pKa amounted to 2.35.
